ChEMBL document CHEMBL4007430, “Synthesis and Cytostatic and Antiviral Profiling of Thieno-Fused 7-Deazapurine Ribonucleosides” (J Med Chem, 2017)

Legend:
[1] = test system: K562; assay: Cytotoxicity against human K562 cells assessed as cell growth inhibition after 72 hrs by MTS assay; assay type: functional, cell-based; conditions: K562, 72 h
Outline: (§1)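 Cells were exposed to compound for 3 days, then stained with MTS as a quantitative metabolic read-out. IC50 is the concentration that inhibits cell growth by 50%.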

[2] = test system: U2OS; assay: Cytotoxicity against human U2OS cells assessed as cell growth inhibition after 72 hrs by MTS assay; assay type: functional, cell-based
[3] = Cytotoxicity against human K562-TAX cells assessed as cell growth inhibition after 72 hrs by MTS assay; assay type: functional, cell-based; outline: as §1
[4] = test system: BJ; assay: Cytotoxicity against human BJ cells assessed as cell growth inhibition after 72 hrs by MTS assay; assay type: cell-based; outline: as §1
[5] = Cytotoxicity against mrp-1/mdr-1 overexpressing human CEM-DNR-bulk cells assessed as cell growth inhibition after 72 hrs by MTS assay; assay type: functional, cell-based
Outline: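 Cells were exposed to compound for 3 days, then stained with MTS as a quantitative metabolic read-out.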

[6] = test system: A549; assay: Cytotoxicity against human A549 cells assessed as cell growth inhibition after 72 hrs by MTS assay; assay type: functional, cell-based; conditions: A549, 72 h; outline: as §1
[7] = test system: HeLa S3; assay: Cytotoxicity against human HeLaS3 cells assessed as reduction in cell viability after 72 hrs by XTT assay; assay type: functional, cell-based; conditions: HeLa S3, 72 h
Outline: (§2)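 Cells were incubated with compound for 3 days. Viability was then measured with the XTT tetrazolium assay.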

[8] = test system: HCT-116; assay: Cytotoxicity against p53 deficient human HCT116 cells assessed as cell growth inhibition after 72 hrs by MTS assay; assay type: functional, cell-based; conditions: HCT-116, 72 h; outline: as §1
[9] = test system: CCRF-CEM; assay: Cytotoxicity against human CCRF-CEM cells assessed as cell growth inhibition after 72 hrs by MTS assay
[10] = test system: HCT-116; assay: Cytotoxicity against human HCT116 cells assessed as cell growth inhibition after 72 hrs by MTS assay; assay type: functional, cell-based; conditions: HCT-116, 72 h; outline: as §1
[11] = test system: MRC5; assay: Cytotoxicity against human MRC5 cells assessed as cell growth inhibition after 72 hrs by MTS assay; assay type: cell-based; conditions: MRC5, 72 h; outline: as §1
[12] = test system: HepG2; assay: Cytotoxicity against human HepG2 cells assessed as reduction in cell viability after 72 hrs by XTT assay; assay type: functional, cell-based; conditions: HepG2, 72 h; outline: as §2
[13] = test system: HL-60; assay: Cytotoxicity against human HL60 cells assessed as reduction in cell viability after 72 hrs by XTT assay; assay type: functional, cell-based; conditions: HL-60, 72 h; outline: as §2
[14] = Cytotoxicity against human HuH7 cells; assay type: cell-based, Huh-7
[15] = test system: Hepatitis C virus; assay: Anti-HCV activity against Hepatitis C virus genotype 2a infected in human Huh7 replicon cells after 96 hrs by luciferase reporter gene assay; assay type: functional, cell-based, Hepacivirus hominis; conditions: Huh-7, 96 h
[16] = test system: Hepatitis C virus; assay: Anti-HCV activity against Hepatitis C virus genotype 1b infected in human Huh7 replicon cells after 96 hrs by luciferase reporter gene assay; assay type: functional, cell-based, Hepacivirus hominis; conditions: Huh-7, 96 h
[17] = test system: CCRF-CEM; assay: Inhibition of mitosis in human CCRF-CEM cells assessed as pH3Ser10 positive cells after 24 hrs by flow cytometric analysis; assay type: functional, cell-based
[18] = test system: CCRF-CEM; assay: Cell cycle arrest in human CCRF-CEM cells assessed as accumulation at G2/M phase at 5 times IC50 after 24 hrs by propidium iodide staining-based flow cytometric analysis (reference value: 14.70%); assay type: functional
[19] = test system: CCRF-CEM; assay: Induction of apoptosis in human CCRF-CEM cells assessed as accumulation at subG1 phase at IC50 after 24 hrs by propidium iodide staining-based flow cytometric analysis (reference value: 2.32%); assay type: functional
[20] = test system: CCRF-CEM; assay: Induction of apoptosis in human CCRF-CEM cells assessed as accumulation at subG1 phase at 5 times IC50 after 24 hrs by propidium iodide staining-based flow cytometric analysis (reference value: 2.32%); assay type: functional
[21] = test system: CCRF-CEM; assay: Inhibition of DNA synthesis in human CCRF-CEM cells assessed as decrease in BrdU incorporation by measuring synthesized DNA levels at 5 times IC50 after 24 hrs by propidium iodide staining-based flow cytometric analysis (reference value: 52.66%); assay type: functional
[22] = test system: CCRF-CEM; assay: Cell cycle arrest in human CCRF-CEM cells assessed as accumulation at G0/G1 phase at IC50 after 24 hrs by propidium iodide staining-based flow cytometric analysis (reference value: 41.11%); assay type: functional
[23] = test system: CCRF-CEM; assay: Cell cycle arrest in human CCRF-CEM cells assessed as accumulation at S phase at 5 times IC50 after 24 hrs by propidium iodide staining-based flow cytometric analysis (reference value: 44.20%); assay type: functional
[24] = test system: CCRF-CEM; assay: Inhibition of mitosis in human CCRF-CEM cells assessed as pH3Ser10 positive cells at IC50 after 24 hrs by flow cytometric analysis (reference value: 1.74%); assay type: functional
[25] = test system: CCRF-CEM; assay: Inhibition of DNA synthesis in human CCRF-CEM cells assessed as decrease in BrdU incorporation by measuring synthesized DNA levels at IC50 after 24 hrs by propidium iodide staining-based flow cytometric analysis (reference value: 52.66%); assay type: functional
[26] = test system: CCRF-CEM; assay: Cell cycle arrest in human CCRF-CEM cells assessed as accumulation at G0/G1 phase at 5 times IC50 after 24 hrs by propidium iodide staining-based flow cytometric analysis (reference value: 41.11%); assay type: functional
[27] = test system: CCRF-CEM; assay: Inhibition of mitosis in human CCRF-CEM cells assessed as pH3Ser10 positive cells at 5 times IC50 after 24 hrs by flow cytometric analysis (reference value: 1.74%); assay type: functional
[28] = test system: CCRF-CEM; assay: Cell cycle arrest in human CCRF-CEM cells assessed as accumulation at S phase at IC50 after 24 hrs by propidium iodide staining-based flow cytometric analysis (reference value: 44.20%); assay type: functional
[29] = test system: CCRF-CEM; assay: Inhibition of RNA synthesis in human CCRF-CEM cells assessed as decrease in BrU incorporation by measuring synthesized RNA levels at IC50 after 24 hrs by propidium iodide staining-based flow cytometric method (reference value: 53.09%); assay type: functional
[30] = test system: CCRF-CEM; assay: Inhibition of RNA synthesis in human CCRF-CEM cells assessed as decrease in BrU incorporation by measuring synthesized RNA levels at 5 times IC50 after 24 hrs by propidium iodide staining-based flow cytometric method (reference value: 53.09%); assay type: functional
[31] = test system: CCRF-CEM; assay: Cell cycle arrest in human CCRF-CEM cells assessed as accumulation at G2/M phase at IC50 after 24 hrs by propidium iodide staining-based flow cytometric analysis (reference value: 14.70%); assay type: functional

| Compound | IC50 [1] [µM] | IC50 [2] [µM] | IC50 [3] [µM] | IC50 [4] [µM] | IC50 [5] [µM] | IC50 [6] [µM] | IC50 [7] [µM] | IC50 [8] [µM] | IC50 [9] [µM] | IC50 [10] [µM] | IC50 [11] [µM] | IC50 [12] [µM] | IC50 [13] [µM] | CC50 [14] [µM] | EC50 [15] [µM] | EC50 [16] [µM] | also measured |
| --- | --- | --- | --- | --- | --- | --- | --- | --- | --- | --- | --- | --- | --- | --- | --- | --- | --- |
| OC[C@H]1O[C@@H](n2c3ccsc3c3c(-c4ccoc4)ncnc32)[C@H](O)[C@@H]1O | > 50 | > 50 | > 50 | 32 | > 50 | > 50 | > 50 | > 50 | 3.61 | > 50 | > 50 | > 50 | > 50 |  |  |  |  |
| OC[C@H]1O[C@@H](n2c3ncnc(-c4ccco4)c3c3ccsc32)[C@H](O)[C@@H]1O | > 50 | > 50 | > 50 | > 50 | > 50 | > 50 | > 50 | > 50 | > 50 | > 50 | > 50 | > 50 | > 50 |  |  |  |  |
| Nc1ncnc2c1c1sccc1n2[C@@H]1O[C@H](CO)[C@@H](O)[C@H]1O | 6.16 | 2.5 | 4.28 | 16.8 | 15.2 | 11.9 | 1.54 | 4.37 | 6.22 | 5.39 | 30.3 | 0.56 | 0.31 | 16.4 to 17.2 | 13.5 | 5.02 |  |
| OC[C@H]1O[C@@H](n2c3ncnc(-c4cc5ccccc5o4)c3c3ccsc32)[C@H](O)[C@@H]1O | 29.7 | 33.1 | 14.9 | 36.8 | 20.6 | > 50 | > 50 | > 50 | 15.9 | 47.1 | 37.5 | > 50 | > 50 | > 44.4 | 14.1 | 2.05 |  |
| OC[C@H]1O[C@@H](n2c3ncnc(-c4ccoc4)c3c3ccsc32)[C@H](O)[C@@H]1O | > 50 | > 50 | > 50 | > 50 | > 50 | > 50 | > 50 | > 50 | > 50 | > 50 | > 50 | > 50 | > 50 |  |  |  |  |
| CN(C)c1ncnc2c1c1ccsc1n2[C@@H]1O[C@H](CO)[C@@H](O)[C@H]1O | > 50 | > 50 | > 50 | > 50 | > 50 | > 50 | > 50 | > 50 | > 50 | > 50 | > 50 | > 50 | > 50 |  |  |  |  |
| Nc1ccn([C@@H]2O[C@H](CO)[C@@H](O)C2(F)F)c(=O)n1 [GEMCITABINE] |  |  |  | > 50 |  |  |  |  |  |  | > 50 |  |  |  |  |  |  |
| COc1ncnc2c1c1sccc1n2[C@@H]1O[C@H](CO)[C@@H](O)[C@H]1O | 0.2 | 0.46 | 4.05 | 0.4 | 61.8 | 0.22 | 0.9 | 0.13 | 0.13 | 0.13 | 25.2 | 0.15 | 0.11 | 13.9 to 29.2 | 15 | 0.95 | Activity [17]: Dose-dependent effect; Activity [18]: 5.86%; Activity [19]: 11.17%; Activity [20]: 17.46%; BrdU+ cells (%) [21]: 63.58%; Activity [22]: 34.35%; Activity [23]: 75.47%; pH3Ser10+ cells (%) [24]: 1.07%; BrdU+ cells (%) [25]: 56%; Activity [26]: 18.67%; pH3Ser10+ cells (%) [27]: 0.41%; Activity [28]: 50.91%; BrU+ cells (%) [29]: 34.93%; BrU+ cells (%) [30]: 26.27%; Activity [31]: 14.73% |
| CC(C)C(=O)OC[C@H]1O[C@@H](n2ccc(N)nc2=O)[C@](C)(F)[C@@H]1OC(=O)C(C)C [MERICITABINE] |  |  |  |  |  |  |  |  |  |  |  |  |  | > 44.4 |  |  |  |
| COc1ncnc2c1c1ccsc1n2[C@@H]1O[C@H](CO)[C@@H](O)[C@H]1O | 1.06 | 0.93 | 11.1 | 7.49 | > 50 | 1.23 | 0.23 | 0.64 | 0.22 | 0.61 | > 50 | 1.33 | 0.57 | > 44.4 | 0.4 | 0.23 | Activity [17]: Dose-dependent effect; Activity [18]: 12.27%; Activity [19]: 2.55%; Activity [20]: 11.22%; BrdU+ cells (%) [21]: 55.12%; Activity [22]: 35.73%; Activity [23]: 63.97%; pH3Ser10+ cells (%) [24]: 1.17%; BrdU+ cells (%) [25]: 62.59%; Activity [26]: 23.76%; pH3Ser10+ cells (%) [27]: 0.38%; Activity [28]: 45.01%; BrU+ cells (%) [29]: 28.75%; BrU+ cells (%) [30]: 8.31%; Activity [31]: 19.25% |
| OC[C@H]1O[C@@H](n2c3ccsc3c3c(-c4ccco4)ncnc32)[C@H](O)[C@@H]1O | > 50 | > 50 | > 50 | > 50 | > 50 | > 50 | > 50 | > 50 | > 50 | > 50 | > 50 | > 50 | > 50 |  |  |  |  |
| OC[C@H]1O[C@@H](n2c3ccsc3c3c(-c4cc5ccccc5o4)ncnc32)[C@H](O)[C@@H]1O | 15.4 | 18.5 | 17.9 | 23 | 14.4 | 21.2 | 24.3 | 12.3 | 6.86 | 16.2 | 32.6 | 4.28 | 2.38 | 19.6 to 26.6 | 13.9 | 2.1 |  |
| CN(C)c1ncnc2c1c1sccc1n2[C@@H]1O[C@H](CO)[C@@H](O)[C@H]1O | > 50 | > 50 | > 50 | > 50 | > 50 | > 50 | > 50 | > 50 | 47.6 | > 50 | > 50 | > 50 | > 50 |  |  |  |  |
| Nc1ncnc2c1c1ccsc1n2[C@@H]1O[C@H](CO)[C@@H](O)[C@H]1O | 36.3 | 0.51 | 0.82 | 1.09 | 41.2 | 30.1 | > 50 | 10.9 | 0.3 | 46.7 | > 50 | 1.46 | 0.95 | > 44.4 | > 44.4 | 17.5 |  |
